For one test, the system named is HepG2. As to the kind of experiment: Cytotoxicity against human HepG2 cells assessed as reduction in cell viability by MTT assay. Format: functional, cell-based. A general note: Tetrazolium dyes change colour on reduction, which living cells bring about.
Another test deals with MCF7. As to the kind of experiment: Cytotoxicity against human MCF7 cells assessed as reduction in cell viability by MTT assay. In kind it is functional, cell-based.
The test system of the next test is A549. As to the kind of experiment: Cytotoxicity against human A549 cells assessed as reduction in cell viability by MTT assay. In kind it is functional, cell-based.
In test [1] the target is T1, Tubulin (Homo sapiens) (UniProt P68371+Q9H4B7+P0DPH7+P68366+Q13509+Q71U36+P04350+Q3ZCM7+P07437+P68363+Q9BQE3+Q6PEY2+Q13885+Q9BVA1+Q9BUF5). As to the kind of experiment: Inhibition of tubulin polymerization in human A549 cells assessed as decrease in polymerized fraction of tubulin content at 1 uM after 48 hrs by Western blot analysis relative to control. In kind it is cell-based. The gist of the method:
(§1)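 A549 cells exposed to test agents at 1 μM for 48 h. Combretastatin A-4 (1 μM) run in parallel as positive control and DMSO as negative control. Soluble and polymerized tubulin fractions were collected separately and tubulin levels in each were detected by western blot.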

A further test deals with Tubulin. As to the kind of experiment: Inhibition of tubulin polymerization in human A549 cells assessed as decrease in polymerized fraction of tubulin content after 48 hrs by western blot analysis. In kind it is cell-based. An outline of the steps:
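A549 cells exposed to test agents at 1 μM for 48 h. Soluble and polymerized tubulin fractions were collected separately and tubulin levels in each were detected by western blot.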

Test [2] has as its target T1, Tubulin (Homo sapiens). As to the kind of experiment: Inhibition of tubulin polymerization in human A549 cells assessed as increase in soluble fraction of tubulin at 1 uM measured after 48 hrs by western blot analysis. Format: cell-based. The gist of the method:
as §1
In general terms: A western blot detects proteins with antibodies after separation by electrophoresis.

Activity calls are given as the source filed them. No cut-off for these calls is given here.

The source of these data is ChEMBL document CHEMBL4699548, “Ultrasound assisted synthesis of tetrazole based pyrazolines and isoxazolines as potent anticancer agents via inhibition of tubulin polymerization” (Bioorg Med Chem Lett, 2020).

One may read the IC50 as the concentration that gives 50% inhibition. `COc1ccc(C2CC(c3ccc(OCc4nnn[nH]4)c(OC)c3)=NO2)cc1OC` (configuration not stated): the IC50 came out at 3.12 µM in the test with HepG2, 25 µM in the test on MCF7 and 12.5 µM in the test on A549.

`COc1cc(C2=NOC(c3ccc(O)cc3)C2)ccc1OCc1nnn[nH]1` (configuration not stated): the IC50 in the test on HepG2 was found to be 6.25 µM; with MCF7, 25 µM; with A549, 3.12 µM.

Consider `COc1cc(C2=NNC(c3ccccc3)C2)ccc1OCc1nnn[nH]1` (configuration not stated), for which the IC50 in the test on HepG2 came to 3.15 µM; with MCF7, 3.16 µM; in the test on A549, 2.98 µM.

As a reminder, the inhibition is the drop in the measured response relative to a control, in per cent. Regarding `COc1cc(C2=NNC(c3ccc(F)cc3)C2)ccc1OCc1nnn[nH]1` (configuration not stated), the IC50 in the test with HepG2 is 0.85 µM; in the test with MCF7 it was 0.92 µM; in the test on A549, 0.94 µM; on Tubulin it was 2.16 µM. On Tubulin (Homo sapiens) [1], the inhibition is 65.4%. The inhibition result at Tubulin (Homo sapiens) [2] was “Active”.

On to `COc1cc(C2=NOC(c3ccc(F)cc3)C2)ccc1OCc1nnn[nH]1` (configuration not stated), for which the IC50 with HepG2, in the test with MCF7 and in the test on A549 was 3.12 µM each time.

In the case of `COc1cc(C2=NOC(c3ccccc3)C2)ccc1OCc1nnn[nH]1` (configuration not stated), the IC50 with HepG2 is 6.25 µM; in the test with MCF7, 12.5 µM; in the test on A549, 6.25 µM.

Take `COc1ccc(C2CC(c3ccc(OCc4nnn[nH]4)c(OC)c3)=NO2)cc1` (configuration not stated): the values for the IC50 with HepG2, in the test on MCF7 and in the test on A549 were 12.5 µM, 12.5 µM and 6.25 µM, respectively.

As for `COc1cc(C2=NOC(c3cccc(O)c3)C2)ccc1OCc1nnn[nH]1` (configuration not stated), the figures for the IC50 in the test on HepG2, in the test with MCF7 and in the test with A549 were 1.56 µM, 6.25 µM and 25 µM, respectively.

For the molecule `COc1cc(C2=NNC(c3ccc(O)cc3)C2)ccc1OCc1nnn[nH]1` (configuration not stated), the IC50 in the test on HepG2 amounted to 2.02 µM; in the test with MCF7, 1.94 µM; in the test on A549, 1.16 µM.

For the molecule `COc1cc(C2=NNC(c3ccc(C)cc3)C2)ccc1OCc1nnn[nH]1` (configuration not stated), the IC50 with HepG2 came to 1.08 µM; in the test with MCF7, 1.76 µM; with A549 it was 0.99 µM.

Take `COc1ccc(/C=C\c2cc(OC)c(OC)c(OC)c2)cc1O` [COMBRETASTATIN A4]: the IC50 stood at 0.009 µM in the test with HepG2, 0.04 µM in the test on MCF7 and 0.05 µM in the test with A549.

Consider `COc1cc(C2=NNC(c3ccc(Cl)cc3)C2)ccc1OCc1nnn[nH]1` (configuration not stated), for which the IC50 came to 0.96 µM with HepG2, 1.04 µM in the test with MCF7, 1.11 µM in the test on A549 and 2.94 µM on Tubulin. Besides, the inhibition at Tubulin (Homo sapiens) [1] was determined as 62.6%. Besides, the inhibition entry at Tubulin (Homo sapiens) [2] is “Active”.

With `COc1cc(C2=NNC(c3cccc(O)c3)C2)ccc1OCc1nnn[nH]1` (configuration not stated), the IC50 was 2.88 µM in the test on HepG2, 2.16 µM in the test with MCF7 and 2.24 µM in the test with A549.

In the case of `COc1ccc(C2CC(c3ccc(OCc4nnn[nH]4)c(OC)c3)=NN2)cc1OC` (configuration not stated), the IC50 in the test with HepG2 was determined as 3.06 µM; in the test on MCF7 it was 2.94 µM; with A549 it was 2.82 µM.

With `COc1cc(C2=NOC(c3ccc(C)cc3)C2)ccc1OCc1nnn[nH]1` (configuration not stated), the IC50 turned out to be 6.25 µM in the test with HepG2, 12.5 µM with MCF7 and 0.78 µM in the test with A549.

As to `COc1cc(C2=NOC(c3ccc(Cl)cc3)C2)ccc1OCc1nnn[nH]1` (configuration not stated), the IC50 with HepG2 was found to be 12.5 µM; with MCF7 it was 6.25 µM; in the test with A549, 6.25 µM.

As for `COc1ccc(C2CC(c3ccc(OCc4nnn[nH]4)c(OC)c3)=NN2)cc1` (configuration not stated), the IC50 with HepG2 was 2.98 µM; with MCF7 it was 3.1 µM; in the test on A549, 3.12 µM.
